According to paper PMC8343189 (Acta Pharmaceutica Sinica. B, 2020):

Key:
[1] = test system: intracellular Ca^2+ concentration; assay: Intracellular Ca^2+ fluorescence; format: cell-based; settings: 30 μmol/L compound, 200 μmol/L ATP, Cal520, control 2.3 folds
[2] = biological target: T1, ANO1 (Homo sapiens, UniProt Q5XXA6, DEL476-501); assay: YFP fluorescence quenching assay in ANO1-overexpressing FRT cell line; format: cell-based
T1 sequence (Q5XXA6 with tags, fused parts or gaps isoform Q5XXA6-5 DEL539-564): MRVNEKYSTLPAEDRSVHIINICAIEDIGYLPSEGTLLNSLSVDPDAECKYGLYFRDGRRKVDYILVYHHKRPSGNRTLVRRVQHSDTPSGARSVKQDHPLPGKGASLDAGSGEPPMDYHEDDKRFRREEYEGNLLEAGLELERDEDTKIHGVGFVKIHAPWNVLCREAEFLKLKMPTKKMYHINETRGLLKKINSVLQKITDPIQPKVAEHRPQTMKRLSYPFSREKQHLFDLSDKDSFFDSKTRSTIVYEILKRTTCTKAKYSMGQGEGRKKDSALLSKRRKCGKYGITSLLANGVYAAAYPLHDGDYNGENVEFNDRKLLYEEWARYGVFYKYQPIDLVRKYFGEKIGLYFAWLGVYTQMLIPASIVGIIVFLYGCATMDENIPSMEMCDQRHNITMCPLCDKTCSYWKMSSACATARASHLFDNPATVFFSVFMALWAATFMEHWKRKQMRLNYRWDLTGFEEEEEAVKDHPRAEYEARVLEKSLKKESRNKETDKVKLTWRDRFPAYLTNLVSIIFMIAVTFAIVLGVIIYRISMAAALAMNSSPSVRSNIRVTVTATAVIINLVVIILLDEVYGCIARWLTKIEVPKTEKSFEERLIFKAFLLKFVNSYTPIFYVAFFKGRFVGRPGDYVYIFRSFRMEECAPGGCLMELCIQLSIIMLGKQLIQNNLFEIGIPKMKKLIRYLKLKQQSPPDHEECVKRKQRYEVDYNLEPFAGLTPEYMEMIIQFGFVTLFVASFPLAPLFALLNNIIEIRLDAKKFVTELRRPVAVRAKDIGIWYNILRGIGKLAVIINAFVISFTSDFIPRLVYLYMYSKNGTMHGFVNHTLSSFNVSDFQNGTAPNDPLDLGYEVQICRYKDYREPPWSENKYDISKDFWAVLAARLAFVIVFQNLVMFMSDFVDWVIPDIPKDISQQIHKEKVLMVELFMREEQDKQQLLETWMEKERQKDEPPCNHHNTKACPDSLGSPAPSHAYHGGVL

[3] = test system: SD rats; assay: Chronic constriction injury model; format: in vivo; settings: rat CCI, Electronic Von Frey, vehicle 11.5
[4] = test system: SD rats; assay: Formalin test on rat; format: in vivo; settings: for number of foot lifts, phase 2: phase 2, vehicle 121 foot lifts
Method in brief: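 30 min later, 50 μL 5% formalin injected into the left paw; controls received saline. Foot lifts counted over phase 1 (0–10 min) and phase 2 (10–60 min). Mean ± SD; ANOVA vs vehicle.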

[5] = Stability under different pH conditions; format: physicochemical; settings: 37 °C, 100 μmol/L, mean ± SD, n = 3
Method in brief: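 Test compound diluted to 100 μmol/L in phosphate buffers at pH 1.0, 4.0, 6.8, 7.4 and 9.0 and held in a 37 °C water bath. HPLC−UV peak area measured at 0, 2 and 5 h; residual expressed relative to the 0 h peak area.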

[6] = test system: CHO cells; assay: SRB proliferative cytotoxicity in CHO cells; format: cell-based, Chinese Hamster; settings: 72 h
Method in brief: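 CHO cells in DMEM with 10% FBS, seeded overnight, then exposed to test compound or DMSO vehicle for 72 h. Cells fixed with 10% TCA for 1 h at 4 °C and stained with 0.4% SRB in 1% acetic acid for 15 min in the dark. Washed with acetic acid, dye dissolved in 10 mmol/L Tris-base, absorbance read at 540 nm. n = 3, mean ± SEM, t-test vs DMSO control.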

For `CCOC(=O)C1=C(COCCN)NC(C)=C(C(=O)OC)C1c1ccccc1Cl` (stereo not shown) [Amlodipine, reference compound], the “maximum relative fluorescence units (RFU) vs initial value (Ca^2+ influx)” value [1] was “remained unchanged”.
`CC(C)(C)c1ccc(C(=O)Nc2scc(-c3ccc4ccccc4c3)c2C(=O)O)cc1` [Compound 39, 2-(4-(tert-Butyl)benzamido)-4-(naphthalen-2-yl) thiophene-3-carboxylic acid] showed an IC50 [2] of 1.29 µM.
`O=C(Nc1scc(-c2ccc(Cl)cc2)c1C(=O)O)c1ccc(Cl)cc1Cl` [Compound 44, 4-(4-Chlorophenyl)-2-(2,4-dichlorobenzamido)thiophene-3-carboxylic acid] showed an IC50 [2] of 1.24 µM.
For `O=C(Nc1scc(-c2ccc(Cl)cc2)c1C(=O)O)c1cccs1` [Compound 45, 4-(4-Chlorophenyl)-2-(thiophene-2-carboxamido) thiophene-3-carboxylic acid], the IC50 [2] was 1.74 µM.
With `CCOC(=O)Nc1ccc(NCc2ccc(F)cc2)nc1N` [Flupirtine] the “PTI, pain threshold rate change (%) of 1 h compared to 0 h” value ([3]; 100 mg/kg i.g.) was 36.2% and the “number of foot lifts, phase 2” value ([4]; 200 mg/kg i.g.) was 74 foot lifts.
`COc1ccc(C(=O)Nc2scc(-c3ccc(C(C)(C)C)cc3)c2C(=O)O)cc1` [Compound 41, 4-(4-(tert-Butyl)phenyl)-2-(4-methoxybenzamido) thiophene-3-carboxylic acid] gave an IC50 [2] of 2.28 µM.
For `CC(C)C[C@H](CN)CC(=O)O` [Pregabalin], the “PTI, pain threshold rate change (%) of 1 h compared to 0 h” value ([3]; 40 mg/kg i.g.) was 60.4% and the “number of foot lifts, phase 2” value ([4]; 40 mg/kg i.g.) was 44 foot lifts.
With `O=C(Nc1scc(-c2ccc(Cl)cc2)c1C(=O)O)c1ccc2ccccc2c1` [Compound 43, 2-(2-Naphthamido)-4-(4-chlorophenyl) thiophene-3-carboxylic acid] the IC50 [2] was 2.45 µM.
`Cc1ccc(C(=O)Nc2scc(-c3ccc(Cl)cc3)c2C(=O)O)c2ccccc12` [Compound 46, 4-(4-Chlorophenyl)-2-(4-methyl-1-naphthamido) thiophene-3-carboxylic acid] showed an IC50 [2] of 14.5 µM.
For `CC(C)(C)c1ccc(C(=O)Nc2sc3c(c2C(=O)O)-c2ccccc2C3(C)C)cc1` [Compound 52, 2-(4-(tert-Butyl)benzamido)-8,8-dimethyl-8H-indeno [2,1-b] thiophene-3-carboxylic acid], the IC50 [2] was 3.33 µM.
`CC(C)(C)c1ccc(C(=O)Nc2scc(-c3ccc(F)cc3)c2C(=O)O)cc1` [Compound 33, 2-(4-(tert-Butyl)benzamido)-4-(4-fluorophenyl) thiophene-3-carboxylic acid] gave an IC50 [2] of 9.62 µM.
`CC(C)(C)c1ccc(C(=O)Nc2scc(-c3ccc(C(C)(C)C)cc3)c2C(=O)O)cc1` [Compound 36, 2-(4-(tert-Butyl)benzamido)-4-(4-(tert-butyl)phenyl) thiophene-3-carboxylic acid] gave an IC50 [2] of 3.67 µM.
With `CC(C)(C)C1CCc2c(sc(NC(=O)c3ccco3)c2C(=O)O)C1` (stereo not shown) [Compound 1, 6-(tert-Butyl)-2-(furan-2-carboxamido)-4,5,6,7-tetrahydrobenzo[b]thiophene-3-carboxylic acid, reference compound] the “5 h residual compound under different pH (%) pH 1.0” value ([5]; pH 1.0, 5 h) was 93.8 ± 4.0%, the “5 h residual compound under different pH (%) pH 4.0” value ([5]; pH 4.0, 5 h) was 85.3 ± 8.1% and the “5 h residual compound under different pH (%) pH 6.8” value ([5]; pH 6.8, 5 h) was 94.9 ± 2.9%. The “5 h residual compound under different pH (%) pH 7.4” value ([5]; pH 7.4, 5 h) was 98.7 ± 0.7%, the “5 h residual compound under different pH (%) pH 9.0” value ([5]; pH 9.0, 5 h) was 97.6 ± 1.2% and the “analgesic effect in phase 2 compared with vehicle” value ([4]; 80 mg/kg i.g., phase 2) was “no significant analgesic effect”. The “number of foot lifts, phase 2” value ([4]; 80 mg/kg i.g.) was 84 foot lifts and the “effect on CHO cell proliferation” value ([6]; all concentrations tested) was “inhibited cell proliferation”.
Work on `CC(C)(C)c1ccc(C(=O)Nc2scc(-c3ccc(Cl)cc3)c2C(=O)O)cc1` [Compound 34, 2-(4-(tert-Butyl)benzamido)-4-(4-chlorophenyl) thiophene-3-carboxylic acid] yielded an IC50 [2] of 1.34 µM.
For `CC(C)(C)c1ccc(C(=O)Nc2scc(-c3ccc(Cl)cc3Cl)c2C(=O)O)cc1` [Compound 38, 2-(4-(tert-Butyl)benzamido)-4-(2,4-dichlorophenyl) thiophene-3-carboxylic acid], the IC50 [2] was greater than 100 µM.
Molecule `CC(C)(C)c1ccc(C(=O)Nc2sc3c(c2C(=O)O)-c2ccccc2CC3)cc1` [Compound 53, 2-(4-(tert-Butyl)benzamido)-4,5-dihydronaphtho [2,1-b] thiophene-1-carboxylic acid] has an IC50 [2] of 5.15 µM.
`COc1ccc(-c2csc(NC(=O)c3cccs3)c2C(=O)O)cc1` [Compound 40, 4-(4-Methoxyphenyl)-2-(thiophene-2-carboxamido) thiophene-3-carboxylic acid] gave an IC50 [2] of 25.5 µM.
Work on `CC(C)(C)c1ccc(C(=O)Nc2scc(-c3ccc(-c4ccccc4)cc3)c2C(=O)O)cc1` [Compound 37, 4-([1,1′-Biphenyl]-4-yl)-2-(4-(tert-butyl)benzamido) thiophene-3-carboxylic acid] yielded an IC50 [2] of 2.3 µM.
In the case of `O=C(Nc1sc2c(c1C(=O)O)-c1ccccc1C2)c1cccs1` [Compound 49, 2-(Thiophene-2-carboxamido)-8H-indeno [2,1-b] thiophene-3-carboxylic acid], the IC50 [2] is reported as 11.3 µM.
`O=C(O)c1c(NC(=O)c2cccc3ccccc23)sc2c1-c1ccccc1C2` [Compound 51, 2-(1-Naphthamido)-8H-indeno [2,1-b] thiophene-3-carboxylic acid] showed an IC50 [2] of 2.21 µM.
With `CCc1c(C)nc(SCC(=O)Nc2nc(-c3ccc(OC)cc3)cs2)[nH]c1=O` [Compound T16Ainh-A01] the “effect on CHO cell proliferation” value ([6]; 1 and 3 μmol/L) was “weak effect”.
In the case of `CC(C)(C)c1ccc(C(=O)Nc2sc3c(c2C(=O)O)-c2ccccc2C3)cc1` [Compound 47, 2-(4-(tert-Butyl)benzamido)-8H-indeno [2,1-b] thiophene-3-carboxylic acid], the IC50 [2] is reported as 12.6 µM.
`O=C(Nc1sc2c(c1C(=O)O)-c1ccccc1C2)c1ccc2ccccc2c1` [Compound 50, 2-(2-Naphthamido)-8H-indeno [2,1-b] thiophene-3-carboxylic acid] showed an IC50 [2] of 1.91 µM.
Work on `COc1ccc2c(c1)Cc1sc(NC(=O)c3ccc(C(C)(C)C)cc3)c(C(=O)O)c1-2` [Compound 48, 2-(4-(tert-Butyl)benzamido)-6-methoxy-8H-indeno [2,1-b] thiophene-3-carboxylic acid] yielded an IC50 [2] of 28.9 µM.
In the case of `CC(C)(C)c1ccc(C(=O)Nc2scc(-c3ccc(C(F)(F)F)cc3)c2C(=O)O)cc1` [Compound 35, 2-(4-(tert-Butyl)benzamido)-4-(4-(trifluoromethyl)phenyl) thiophene-3-carboxylic acid], the IC50 [2] is reported as greater than 100 µM.
